Measurements published in ChEMBL document CHEMBL3352373, “Design and synthesis of 21-alkynylaryl pregnenolone derivatives and evaluation of their anticancer activity” (Bioorg Med Chem, 2014).
Activity calls are given as the source filed them. The rule behind the calls is not given here.

How the values were obtained:
[1] = test system: MCF7; experiment: Cytotoxic activity against human MCF7 cells after 48 hrs by MTT assay; type: functional, cell-based; details: MCF7, 48 h
How it was run: (§1)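 MTT assay; log-phase cells seeded at 10^4 cells/well in DMEM, allowed to attach for 24 h at 37 °C, 5% CO2. Compounds dissolved in DMSO/water (1:1) and tested at 0.1–100 µM (1:2 serial dilutions), four replicates per condition. MTT at 0.5 mg/ml final added 4 h before end; dissolved in 0.1 N HCl/isopropanol, A545 read. Untreated cells as 100% growth, blank subtracted; IC50 as mean ± SD of 3–4 independent experiments.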

[2] = test system: A549; experiment: Cytotoxic activity against human A549 cells after 24 hrs by MTT assay; type: functional, cell-based; details: A549, 24 h; how it was run: as §1
[3] = test system: HeLa; experiment: Cytotoxic activity against human HeLa cells assessed as cell viability at 10 uM after 24 hrs by trypan blue exclusion method; type: functional; details: read-out: Activity
How it was run: (§2)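 Trypan blue exclusion after 24 h compound exposure. Medium collected, attached cells trypsinized and pooled with it, then centrifuged at 1200 rpm for 5 min. Pellet resuspended in PBS with 0.2% trypan blue. 200–300 cells counted per experiment in three separate experiments. Viability is the percentage of viable cells over total cells, taken as the mean.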

[4] = test system: HeLa; experiment: Cytotoxic activity against human HeLa cells after 24 hrs by MTT assay; type: functional, cell-based; how it was run: as §1
[5] = test system: HepG2; experiment: Cytotoxic activity against human HepG2 cells after 48 hrs by MTT assay; type: functional, cell-based; details: HepG2, 48 h; how it was run: as §1
[6] = test system: LNCaP; experiment: Cytotoxic activity against human LNCAP cells assessed as cell viability at 10 uM after 24 hrs by trypan blue exclusion method; type: functional; details: read-out: Activity; how it was run: as §2
[7] = Inhibition of PI3K/Akt signalling pathway in human A431 cells at cytotoxic IC50 after 2 to 24 hrs by immunoblot; type: cell-based; details: A-431, TDE = time-dependent effect
How it was run: (§3)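 Cells dosed at their cytotoxic IC50 and lysed 24 h later (A431 also sampled over time) in ice-cold HEPES pH 7.5 buffer with phosphatase/protease inhibitors and 0.5% Triton X-100. 50 µg protein per lane on 10% SDS–PAGE, transferred to nitrocellulose, blocked in 5% milk/TBS-T. Probed overnight at 4 °C with anti-pAkt (Ser473; 1:1000) and β-actin loading control; HRP secondary, ECL detection. Untreated cells as control.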

[8] = test system: A-431; experiment: Cytotoxic activity against human A431 cells assessed as cell viability at 5 uM after 24 hrs by trypan blue exclusion method; type: functional; details: A-431, 24 h, read-out: Activity; how it was run: as §2
[9] = test system: HepG2; experiment: Cytotoxic activity against human HepG2 cells after 24 hrs by MTT assay; type: functional, cell-based; details: HepG2, 24 h; how it was run: as §1
[10] = test system: MCF7; experiment: Cytotoxic activity against human MCF7 cells assessed as cell viability at 10 uM after 24 hrs by trypan blue exclusion method; type: functional; details: MCF7, 24 h, read-out: Activity; how it was run: as §2
[11] = test system: A-431; experiment: Cytotoxic activity against human A431 cells after 48 hrs by MTT assay; type: functional, cell-based; details: A-431, 48 h; how it was run: as §1
[12] = test system: A-431; experiment: Cytotoxic activity against human A431 cells after 24 hrs by MTT assay; type: functional, cell-based; details: A-431, 24 h; how it was run: as §1
[13] = test system: HT-29; experiment: Cytotoxic activity against human HT-29 cells after 48 hrs by MTT assay; type: functional, cell-based; details: HT-29, 48 h; how it was run: as §1
[14] = test system: HT-29; experiment: Cytotoxic activity against human HT-29 cells after 24 hrs by MTT assay; type: functional, cell-based; details: HT-29, 24 h; how it was run: as §1
[15] = Inhibition of PI3K/Akt signalling pathway in human A431 cells at cytotoxic IC50 after 24 hrs by immunoblot; type: cell-based; details: A-431; how it was run: as §3
[16] = test system: LNCaP; experiment: Cytotoxic activity against human LNCAP cells after 24 hrs by MTT assay; type: functional, cell-based; how it was run: as §1
[17] = test system: A549; experiment: Cytotoxic activity against human A549 cells after 48 hrs by MTT assay; type: functional, cell-based; details: A549, 48 h; how it was run: as §1
[18] = test system: HeLa; experiment: Cytotoxic activity against human HeLa cells after 48 hrs by MTT assay; type: functional, cell-based; how it was run: as §1
[19] = test system: MCF7; experiment: Cytotoxic activity against human MCF7 cells after 24 hrs by MTT assay; type: functional, cell-based; details: MCF7, 24 h; how it was run: as §1
[20] = test system: LNCaP; experiment: Cytotoxic activity against human LNCAP cells after 48 hrs by MTT assay; type: functional, cell-based; how it was run: as §1
[21] = Inhibition of PI3K/Akt signalling pathway in human MCF7 cells at cytotoxic IC50 after 24 hrs by immunoblot; type: cell-based; how it was run: as §3
[22] = Inhibition of PI3K/Akt signalling pathway in human HeLa cells at cytotoxic IC50 after 24 hrs by immunoblot; type: cell-based; how it was run: as §3
[23] = Inhibition of PI3K/Akt signalling pathway in human LNCAP cells at cytotoxic IC50 after 24 hrs by immunoblot; type: cell-based; how it was run: as §3

Row | SMILES | IC50 [1] [µM] | IC50 [2] [µM] | viability at 10 µM [3] [%] | IC50 [4] [µM] | IC50 [5] [µM] | viability at 10 µM [6] [%] | viability at 5 µM [8] [%] | IC50 [9] [µM] | viability at 10 µM [10] [%] | IC50 [11] [µM] | IC50 [12] [µM] | IC50 [13] [µM] | IC50 [14] [µM] | inhibition [15] | IC50 [16] [µM] | IC50 [17] [µM] | IC50 [18] [µM] | IC50 [19] [µM] | IC50 [20] [µM] | also measured
1 | C[C@]12CC[C@H]3[C@@H](CC=C4C[C@@H](O)CC[C@@]43C)[C@@H]1CC[C@@H]2C(=O)C#Cc1cccc(C(F)(F)F)c1 | 18.6 | 29.3 | 92.5 | 25.1 | 16.4 | 92.1 | 0 | 45.7 | 94.2 | 0.54 | 2.28 | 26.4 | > 50 | Active | 26.2 | 20.7 | 8.34 | 31.4 | 17.4 | inhibition [7]: tde
2 | COc1ccc(C#CC(=O)[C@H]2CC[C@H]3[C@@H]4CC=C5C[C@@H](O)CC[C@]5(C)[C@H]4CC[C@]23C)c(C)c1 | 18.8 | 44.3 | – | > 50 | 45.7 | – | – | > 50 | – | 13.7 | 44.1 | 22.7 | 48.4 | – | 41.7 | 30.5 | 23.6 | 44.1 | 30.8 | –
3 | C[C@]12CC[C@H]3[C@@H](CC=C4C[C@@H](O)CC[C@@]43C)[C@@H]1CC[C@@H]2C(=O)C#Cc1ccc(F)cc1 | > 50 | > 50 | 98.4 | > 50 | > 50 | 25.6 | 28.6 | > 50 | 90.4 | 2.18 | 7.16 | 44.7 | > 50 | Active | 12.4 | 40.6 | 43.7 | > 50 | 10.8 | –
4 | COc1ccc(C#CC(=O)[C@H]2CC[C@H]3[C@@H]4CC=C5C[C@@H](O)CC[C@]5(C)[C@H]4CC[C@]23C)cc1 | > 50 | > 50 | – | > 50 | > 50 | – | – | > 50 | – | > 50 | > 50 | > 50 | > 50 | – | > 50 | > 50 | 26.7 | > 50 | 47.6 | –
5 | C#Cc1cccc(C#CC(=O)[C@H]2CC[C@H]3[C@@H]4CC=C5C[C@@H](O)CC[C@]5(C)[C@H]4CC[C@]23C)c1 | 5.15 | > 50 | 93.2 | > 50 | 17.9 | 90.3 | 0 | 42.6 | 0 | 1.52 | 4.85 | > 50 | > 50 | Active | 19.1 | 20.2 | > 50 | 11.2 | 16.9 | inhibition [21]: Active
6 | Cc1cc(C)c(C#CC(=O)[C@H]2CC[C@H]3[C@@H]4CC=C5C[C@@H](O)CC[C@]5(C)[C@H]4CC[C@]23C)cc1C | 7.78 | > 50 | – | > 50 | 48.6 | – | – | > 50 | – | 12.5 | 39.3 | > 50 | > 50 | – | > 50 | > 50 | 32.4 | 39 | 46.2 | –
7 | C[C@]12CC[C@H]3[C@@H](CC=C4C[C@@H](O)CC[C@@]43C)[C@@H]1CC[C@@H]2C(=O)C#Cc1ccccc1C(F)(F)F | 4.42 | 15.8 | 70.8 | 13.8 | 12.6 | 0 | 0 | 38.4 | 18.9 | 1.78 | 4.21 | 9.87 | 24.6 | Active | 7.9 | 6.3 | 3.85 | 13.5 | 5.44 | inhibition [22]: Active; inhibition [23]: Active; inhibition [21]: Active
8 | Cc1cc(C#CC(=O)[C@H]2CC[C@H]3[C@@H]4CC=C5C[C@@H](O)CC[C@]5(C)[C@H]4CC[C@]23C)ccc1F | 11.3 | 40.1 | – | > 50 | > 50 | – | – | > 50 | – | > 50 | > 50 | 26.7 | > 50 | – | > 50 | 28.2 | > 50 | 17.6 | 38.4 | –
9 | C[C@]12CC[C@H]3[C@@H](CC=C4C[C@@H](O)CC[C@@]43C)[C@@H]1CC[C@@H]2C(=O)C#Cc1cccc(F)c1 | 14.7 | > 50 | – | 21.4 | > 50 | – | – | > 50 | – | 45.3 | > 50 | 28.6 | > 50 | – | 14.7 | 24.9 | 6.44 | 28.4 | 9.48 | –
10 | C[C@]12CC[C@H](O)CC1=CC[C@@H]1[C@@H]2CC[C@]2(C)C(=O)CC[C@@H]12 [PRASTERONE] | > 50 | 47.8 | – | > 50 | > 50 | – | – | > 50 | – | > 50 | > 50 | > 50 | > 50 | – | > 50 | 47.8 | > 50 | > 50 | > 50 | –
